Measured values gathered from unrelated publications.
Compare with care: the assays were run in different laboratories.
MAP3K7: Mitogen-activated protein kinase kinase kinase 7 (MAP3K7, Homo sapiens, UniProt O43318)
ADRA1A: Alpha-1A adrenergic receptor (ADRA1A, Homo sapiens, UniProt P35348)
MAL12: Alpha-glucosidase MAL12 (MAL12, Saccharomyces cerevisiae S288c, UniProt P53341)

Structure (SMILES) | target | assay | conditions | measurement | result
C#Cc1cnc(Nc2ccnc(CO)c2)nc1Nc1ccccc1S(C)(=O)=NC#N (stereo not drawn) | MAP3K7 | enzyme activity, inhibitor | 1 µM | remaining activity | 78.9%
COc1cc2c3c(c1OC)-c1c(OC)ccc(NC(C)=O)c1CC3N(C)CC2 (stereo not drawn) | ADRA1A | ligand displacement, radioligand | 10 µM | inhibition | 10%
O=c1cc(-c2ccccc2)oc2cc(O)cc(O)c12 | MAL12 | enzyme activity, inhibitor, absorbance | 50 µM | inhibition | 31.2%
CCCCCCCCCCCCCC(=O)OCC(C)(C)CC1=C(O)C(=O)c2ccccc2C1=O | MAL12 | enzyme activity, inhibitor | 50 µM | inhibition | > 70%
C#Cc1cnc(Nc2ccc(CO)cc2)nc1Nc1ccccc1C(=O)NC | MAP3K7 | enzyme activity, inhibitor | 1 µM | remaining activity | 76.9%
COc1cc2c3c(c1OC)-c1c(OC)ccc(O)c1CC3N(C)CC2 (stereo not drawn) | ADRA1A | ligand displacement, radioligand | 10 µM | inhibition | 9%
O=c1cc(-c2ccc(O)c(O)c2)oc2c(Br)c(O)c(Br)c(O)c12 | MAL12 | enzyme activity, inhibitor, absorbance | 50 µM | inhibition | 95.1%
C#Cc1cnc(Nc2ccc(CO)nc2)nc1Nc1ccccc1S(C)(=O)=NC#N (stereo not drawn) | MAP3K7 | enzyme activity, inhibitor | 1 µM | remaining activity | 50.4%
O=C1C[C@@H](c2ccc(O)cc2)Oc2c(Br)c(O)c(Br)c(O)c21 | MAL12 | enzyme activity, inhibitor, absorbance | 50 µM | inhibition | 80.5%
C1=C/COCc2cc(ccc2OCCN2CCCC2)Nc2nccc(n2)-c2cccc(c2)COC/1 | Mitotic checkpoint serine/threonine-protein kinase BUB1 (BUB1, Homo sapiens, UniProt O43683) | binding | 0.1 µM | remaining binding | 91%
O=C1C[C@@H](c2ccc(O)cc2)Oc2cc(O)cc(O)c21 | MAL12 | enzyme activity, inhibitor, absorbance | 50 µM | inhibition | 26.5%
CCCCC(=O)Nc1ccc(-c2ccc3ncn(CCC)c(=O)c3c2)cn1 | Serine/threonine-protein kinase tousled-like 2 (TLK2, Homo sapiens, UniProt Q86UE8) | binding, competition with immobilised ligand | 0.5 µM | remaining binding | 87%
